Calls of active or inactive are those of the source. No cut-off for these calls is given here.
Assays:
[1] = system: K562; test: Induction of apoptosis in human K562 cells assessed as decrease in survivin level at 32 uM after 12 hrs by flow cytometric analysis relative to control; assay type: functional
[2] = system: B16-F10; test: Cytotoxicity against mouse B16F10 cells assessed as reduction in cell viability after 48 hrs by MTT assay; assay type: functional, cell-based; settings: B16-F10, 48 h
[3] = Selectivity index, ratio of IC50 for human PBMC to IC50 for mouse B16F10 cells after 24 hrs; assay type: toxicity; settings: PBMC versus B16F10 cells, read-out: Ratio IC50
How it was run: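 MTT viability after 24 h exposure to 1-100µM; untreated control OD taken as 100%. IC50 by curve fitting in each line and in PBMC from six healthy donors (Ficoll-Hypaque). SI = IC50 PBMC / IC50 tumor line; SI ≥5 high, 2–5 moderate, <2 low.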

[4] = system: K562; test: Induction of apoptosis in human K562 cells at 32 uM after 12 hrs by Annexin-V FITC staining-based flow cytometry relative to control; assay type: functional
[5] = system: PBMC; test: Cytotoxicity against human PBMC assessed as reduction in cell viability after 72 hrs by MTT assay; assay type: cell-based
[6] = system: K562; test: Induction of apoptosis in human K562 cells assessed as increase in FasR expression at 32 uM after 12 hrs by flow cytometric analysis relative to control; assay type: functional
[7] = system: K562; test: Induction of apoptosis in human K562 cells assessed as decrease in Bcl2 expression at 32 uM after 12 hrs by flow cytometric analysis relative to control; assay type: functional; design: scale not given: the % may be the effect or the level left
[8] = system: Daudi; test: Cytotoxicity against human Daudi cells assessed as reduction in cell viability after 24 hrs by MTT assay; assay type: functional, cell-based
How it was run: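 MTT viability after 24 h exposure. Cells seeded at 5x10^4 per well and tested at 1-100 µM. Optical density of untreated cells set as 100% viable. IC50 derived by curve fitting. PBMC from healthy non-smoking volunteers, isolated by Ficoll-Hypaque.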

[9] = Hemolytic activity in human RBC at 9 times IC50 relative to control; assay type: ADME, cell-based, Erythrocyte; settings: red blood cells (erythrocytes), read-out: Activity
How it was run: (§1)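 RBC from healthy non-smoking volunteers incubated with increasing concentrations of the selected pyrazolines. Saline served as the 0% lysis control and distilled water as the 100% lysis control. Percent hemolysis calculated relative to these controls.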

[10] = system: Jurkat; test: Induction of apoptosis in human Jurkat cells assessed as increase in membrane blebbing at 30.08 uM by acridine orange/ethidium bromide staining-based fluorescence microscopic analysis; assay type: functional, cell-based
[11] = Hemolytic activity in human RBC at 15 times IC50 relative to control; assay type: ADME, cell-based, Erythrocyte; settings: red blood cells (erythrocytes), read-out: Activity; how it was run: as §1
[12] = system: Jurkat; test: Antiproliferative activity against human Jurkat cells assessed as reduction in KI-67 expression at 30.08 uM after 12 hrs by flow cytometric analysis; assay type: functional, cell-based
[13] = system: Jurkat; test: Cell cycle arrest in human Jurkat cells assessed as increase in accumulation at S phase at 30.08 uM after 12 hrs by propidium iodide/RNAse staining based flow cytometric analysis; assay type: functional
[14] = system: Jurkat; test: Induction of apoptosis in human Jurkat cells assessed as increase in caspase-3 expression at 30.08 uM after 12 hrs by flow cytometric analysis relative to control; assay type: functional
[15] = system: PBL; test: Cytotoxicity against acute leukemia patient-derived PBL cells assessed as reduction in cell viability after 24 hrs; assay type: functional, cell-based; settings: Homo sapiens
How it was run: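 Mononuclear cells from acute leukemia patient samples (peripheral blood or bone marrow, taken before first treatment at diagnosis or relapse) isolated by Ficoll-Hypaque.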

COc1cc(C2=NN(C(C)=O)C(c3ccc(Br)cc3)C2)cc(OC)c1OC (stereo unspecified)
Activity [1]: 21.2% | IC50 [2]: 72.7 µM | selectivity ratio at 24 h [3]: 3.4 | Activity [4]: 25% | IC50 [5]: 118 µM | Activity [6]: 21.3% | Activity [7]: 13.4% | IC50 [8]: 49.8 µM | hemolysis at 9 times IC50 [9]: 6% | Activity [10]: Active | hemolysis at 15 times IC50 [11]: 15.8% | Activity [12]: Active | Activity [13]: inactive | Activity [14]: 128.3% | Activity [15]: Dose-dependent effect | IC50 [15]: 11.8 to 142 µM

— ChEMBL document CHEMBL4308915, “Synthesis of novel pyrazoline derivatives and the evaluation of death mechanisms involved in their antileukemic activity” (Bioorg Med Chem, 2019)
